Among the data in ChEMBL document CHEMBL2057152, “Synthesis and antibacterial activity against Clostridium difficile of novel demethylvancomycin derivatives” (2012) are MIC and Ratio values, retold here.

The structures appear in SMILES notation. In brackets after ≈: the same amount, converted by molar mass.

Holding throughout (format): functional
A short description of experiment [1]: Antibacterial activity against Clostridium difficile ATCC 43255 after 16 hrs by two-fold serial dilution method. The settings on record: Clostridioides difficile, ATCC 43255, 16 h. Summed up: (§1)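 CLSI agar dilution MIC. Compounds are dissolved in 50% water in DMSO as a stock, twofold serially diluted in sterile water, then diluted 10-fold into Mueller-Hinton agar. Organisms are grown in MH broth at 35 °C for 8 h and adjusted to 0.5 McFarland. They are applied to the drug-containing plates by multipoint inoculator and incubated at 35 °C for 16 h. Vancomycin and demethylvancomycin serve as controls.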

Experiment [2] relates to Clostridioides difficile. As to the kind of experiment: Ratio of MIC for vancomycin to compound MIC for Clostridium difficile ATCC 43255 after 16 hrs by two-fold serial dilution method.
For experiment [3], the system named is Clostridioides difficile. Kind of experiment: Antibacterial activity against Clostridium difficile ATCC 700057 after 16 hrs by two-fold serial dilution method. The settings on record: ATCC 700057, 16 h. The method in brief:
as §1

For experiment [4], the system named is Clostridioides difficile. As to the kind of experiment: Ratio of MIC for vancomycin to compound MIC for Clostridium difficile ATCC 700057 after 16 hrs by two-fold serial dilution method.
Experiment [5] deals with Enterococcus faecalis. As to the kind of experiment: Antibacterial activity against Enterococcus faecalis ATCC 700802 after 16 hrs by two-fold serial dilution method. The settings on record: ATCC 700802, 16 h. The method in brief:
as §1

Experiment [6] relates to Clostridioides difficile. Kind of experiment: Ratio of MIC for demethylvancomycin to compound MIC for Clostridium difficile IQCC 23903 after 16 hrs by two-fold serial dilution method.
Experiment [7] concerns Clostridioides difficile. Kind of experiment: Antibacterial activity against Clostridium difficile IQCC 23903 after 16 hrs by two-fold serial dilution method. The settings on record: IQCC 23903, 16 h. The method in brief:
as §1

Experiment [8] relates to Clostridioides difficile. Kind of experiment: Ratio of MIC for demethylvancomycin to compound MIC for Clostridium difficile ATCC 700792 after 16 hrs by two-fold serial dilution method.
The subject of experiment [9] is Clostridioides difficile. As to the kind of experiment: Ratio of MIC for vancomycin to compound MIC for Clostridium difficile IQCC 23903 after 16 hrs by two-fold serial dilution method.
The test system of experiment [10] is Clostridioides difficile. Kind of experiment: Ratio of MIC for demethylvancomycin to compound MIC for Clostridium difficile ATCC 43255 after 16 hrs by two-fold serial dilution method.
Experiment [11] deals with Clostridioides difficile. Kind of experiment: Ratio of MIC for demethylvancomycin to compound MIC for Clostridium difficile ATCC 700057 after 16 hrs by two-fold serial dilution method.
The subject of experiment [12] is Clostridioides difficile. Kind of experiment: Antibacterial activity against Clostridium difficile ATCC 700792 after 16 hrs by two-fold serial dilution method. Conditions: ATCC 700792, 16 h. Summed up: as §1
In experiment [13] the test system is Clostridioides difficile. Kind of experiment: Ratio of MIC for vancomycin to compound MIC for Clostridium difficile ATCC 700792 after 16 hrs by two-fold serial dilution method.
For experiment [14], the system named is Enterococcus faecalis. Kind of experiment: Ratio of MIC for demethylvancomycin to compound MIC for Enterococcus faecalis ATCC 700802 after 16 hrs by two-fold serial dilution method.
For experiment [15], the system named is Enterococcus faecalis. Kind of experiment: Ratio of MIC for vancomycin to compound MIC for Enterococcus faecalis ATCC 700802 after 16 hrs by two-fold serial dilution method.

As usually defined, the MIC is the least concentration at which growth counts as inhibited. Read a high MIC as a need for much substance.

Turning to `CC(C)C[C@@H](N)C(=O)N[C@H]1C(=O)N[C@@H](CC(N)=O)C(=O)N[C@H]2C(=O)N[C@H]3C(=O)N[C@H](C(=O)N[C@H](C(=O)O)c4cc(O)cc(O)c4-c4cc3ccc4O)[C@H](O)c3ccc(c(Cl)c3)Oc3cc2cc(c3O[C@@H]2O[C@H](CO)[C@@H](O)[C@H](O)[C@H]2O[C@H]2C[C@](C)(NCc3ccc(Cl)cc3)[C@H](O)[C@H](C)O2)Oc2ccc(cc2Cl)[C@H]1O`, the minimum inhibitory concentration (MIC) turned out to be 0.25 µg/mL (≈ 0.16 µM) in experiment [1]; 0.5 µg/mL (≈ 0.321 µM) in the experiment with Clostridioides difficile [3]; 16 µg/mL (≈ 10.3 µM) with Enterococcus faecalis [5]; 0.25 µg/mL (≈ 0.16 µM) in the experiment on Clostridioides difficile [7]; 0.25 µg/mL (≈ 0.16 µM) with Clostridioides difficile [12]. In addition, the Ratio with Clostridioides difficile [2], in the experiment on Clostridioides difficile [4], in the experiment on Clostridioides difficile [6], in the experiment with Clostridioides difficile [8], with Clostridioides difficile [9] and with Clostridioides difficile [10] was 2 each time. The Ratio with Clostridioides difficile [11] and in the experiment with Clostridioides difficile [13] was 2 throughout.

Take `CC(C)C[C@@H](N)C(=O)N[C@H]1C(=O)N[C@@H](CC(N)=O)C(=O)N[C@H]2C(=O)N[C@H]3C(=O)N[C@H](C(=O)N[C@H](C(=O)O)c4cc(O)cc(O)c4-c4cc3ccc4O)[C@H](O)c3ccc(c(Cl)c3)Oc3cc2cc(c3O[C@@H]2O[C@H](CO)[C@@H](O)[C@H](O)[C@H]2O[C@H]2C[C@](C)(NCc3ccc4ccccc4c3)[C@H](O)[C@H](C)O2)Oc2ccc(cc2Cl)[C@H]1O`: the MIC in [1] was found to be 0.25 µg/mL (≈ 0.159 µM); in the experiment on Clostridioides difficile [3], 0.25 µg/mL (≈ 0.159 µM); with Enterococcus faecalis [5], 16 µg/mL (≈ 10.2 µM); against Clostridioides difficile [7], 0.25 µg/mL (≈ 0.159 µM); with Clostridioides difficile [12], 0.125 µg/mL (≈ 0.0793 µM). Also, the Ratio in the experiment on Clostridioides difficile [2], in the experiment with Clostridioides difficile [4], in the experiment with Clostridioides difficile [6], in the experiment with Clostridioides difficile [8], with Clostridioides difficile [9] and in the experiment on Clostridioides difficile [10] was 2 in each case. Besides, the Ratio with Clostridioides difficile [11] and in the experiment on Clostridioides difficile [13] was 2 each time.

For `CC(C)C[C@@H](N)C(=O)N[C@H]1C(=O)N[C@@H](CC(N)=O)C(=O)N[C@H]2C(=O)N[C@H]3C(=O)N[C@H](C(=O)N[C@H](C(=O)O)c4cc(O)cc(O)c4-c4cc3ccc4O)[C@H](O)c3ccc(c(Cl)c3)Oc3cc2cc(c3O[C@@H]2O[C@H](CO)[C@@H](O)[C@H](O)[C@H]2O[C@H]2C[C@](C)(NCc3c4ccccc4cc4ccccc34)[C@H](O)[C@H](C)O2)Oc2ccc(cc2Cl)[C@H]1O`, the MIC in experiment [1] turned out to be 0.25 µg/mL (≈ 0.154 µM); in the experiment with Clostridioides difficile [3] it was 0.5 µg/mL (≈ 0.308 µM); with Enterococcus faecalis [5] it was 2 µg/mL (≈ 1.23 µM); against Clostridioides difficile [7], 0.25 µg/mL (≈ 0.154 µM); in the experiment with Clostridioides difficile [12], 0.25 µg/mL (≈ 0.154 µM). For the same molecule, the Ratio in the experiment on Clostridioides difficile [2], in the experiment on Clostridioides difficile [4], with Clostridioides difficile [6], in the experiment with Clostridioides difficile [8], in the experiment with Clostridioides difficile [9] and in the experiment with Clostridioides difficile [10] was 2 each time. Besides, the Ratio in the experiment on Clostridioides difficile [11] and in the experiment with Clostridioides difficile [13] was 2 each time.

For the molecule `CC(C)C[C@@H](N)C(=O)N[C@H]1C(=O)N[C@@H](CC(N)=O)C(=O)N[C@H]2C(=O)N[C@H]3C(=O)N[C@H](C(=O)N[C@H](C(=O)O)c4cc(O)cc(O)c4-c4cc3ccc4O)[C@H](O)c3ccc(c(Cl)c3)Oc3cc2cc(c3O[C@@H]2O[C@H](CO)[C@@H](O)[C@H](O)[C@H]2O[C@H]2C[C@](C)(NCCC(C)CC(C)(C)C)[C@H](O)[C@H](C)O2)Oc2ccc(cc2Cl)[C@H]1O` (some centres not stated), the MIC is 0.5 µg/mL (≈ 0.32 µM) in [1]; 0.25 µg/mL (≈ 0.16 µM) in the experiment with Clostridioides difficile [3]; 8 µg/mL (≈ 5.12 µM) against Enterococcus faecalis [5]; 0.25 µg/mL (≈ 0.16 µM) with Clostridioides difficile [7]; 0.5 µg/mL (≈ 0.32 µM) with Clostridioides difficile [12]. In addition, the Ratio with Clostridioides difficile [2], in the experiment on Clostridioides difficile [4], in the experiment on Clostridioides difficile [6], in the experiment on Clostridioides difficile [8], in the experiment on Clostridioides difficile [9] and in the experiment with Clostridioides difficile [10] was 2 each time. Also, the Ratio in the experiment on Clostridioides difficile [11] and with Clostridioides difficile [13] was 2 throughout.

`CCCCCCCN[C@@]1(C)C[C@H](O[C@H]2[C@H](Oc3c4cc5cc3Oc3ccc(cc3Cl)[C@@H](O)[C@@H](NC(=O)[C@H](N)CC(C)C)C(=O)N[C@@H](CC(N)=O)C(=O)N[C@H]5C(=O)N[C@H]3C(=O)N[C@H](C(=O)N[C@H](C(=O)O)c5cc(O)cc(O)c5-c5cc3ccc5O)[C@H](O)c3ccc(c(Cl)c3)O4)O[C@H](CO)[C@@H](O)[C@@H]2O)O[C@@H](C)[C@H]1O`: the MIC in [1] worked out at 0.5 µg/mL (≈ 0.326 µM); in the experiment on Clostridioides difficile [3], 0.25 µg/mL (≈ 0.163 µM); with Enterococcus faecalis [5], 8 µg/mL (≈ 5.22 µM); in the experiment on Clostridioides difficile [7] it was 0.25 µg/mL (≈ 0.163 µM); in the experiment on Clostridioides difficile [12] it was 0.5 µg/mL (≈ 0.326 µM). The Ratio with Clostridioides difficile [2], with Clostridioides difficile [4], in the experiment on Clostridioides difficile [6], in the experiment with Clostridioides difficile [8], in the experiment on Clostridioides difficile [9] and in the experiment on Clostridioides difficile [10] was 2 in each case. The Ratio in the experiment with Clostridioides difficile [11] and in the experiment with Clostridioides difficile [13] was 2 in each case.

Regarding `CCCCCCCCCCCN[C@@]1(C)C[C@H](O[C@H]2[C@H](Oc3c4cc5cc3Oc3ccc(cc3Cl)[C@@H](O)[C@@H](NC(=O)[C@H](N)CC(C)C)C(=O)N[C@@H](CC(N)=O)C(=O)N[C@H]5C(=O)N[C@H]3C(=O)N[C@H](C(=O)N[C@H](C(=O)O)c5cc(O)cc(O)c5-c5cc3ccc5O)[C@H](O)c3ccc(c(Cl)c3)O4)O[C@H](CO)[C@@H](O)[C@@H]2O)O[C@@H](C)[C@H]1O`, the MIC (in [1]; against Clostridioides difficile [3]; against Enterococcus faecalis [5]; in the experiment on Clostridioides difficile [7]; with Clostridioides difficile [12]) was 0.5 µg/mL (≈ 0.315 µM) throughout. For the same molecule, the Ratio with Enterococcus faecalis [14] and in the experiment on Enterococcus faecalis [15] was 64 throughout.
